Laboratory results reported in ChEMBL document CHEMBL5150070, “Tricyclic SpiroLactams Kill Mycobacteria In Vitro and In Vivo by Inhibiting Type II NADH Dehydrogenases” (J Med Chem, 2022).
≈ marks a conversion by molar mass, not a printed value.

How the values were obtained:
[1] = system: Mycobacterium tuberculosis; test: Antimycobacterial activity against Mycobacterium tuberculosis H37Rv assessed as reduction in bacterial cell growth by measuring resazurin reduction incubated for 6 days by fluorescence microplate based assay; assay type: functional; settings: time 6 day
[2] = system: Mycobacterium marinum; test: Antibiotic activity against Mycobacterium marinum M strain assessed as reduction in bacterial cell growth by measuring resazurin reduction incubated for 6 days by fluorescence microplate based assay; assay type: functional; settings: 144 h, time 6 day
[3] = system: Mycobacterium tuberculosis; test: Antibiotic activity against Mycobacterium tuberculosis H37Rv assessed as reduction in bacterial cell growth by measuring resazurin reduction incubated for 6 days by fluorescence microplate based assay; assay type: functional; settings: 144 h, time 6 day
[4] = system: Mycobacteroides abscessus; test: Antibiotic activity against Mycobacterium abscessus CIP104536, Smooth variant assessed as reduction in bacterial cell growth by measuring resazurin reduction incubated for 6 days by fluorescence microplate based assay; assay type: functional; settings: 144 h, time 6 day
[5] = system: Klebsiella pneumoniae; test: Antibiotic activity against Klebsiella pneumoniae LMG 2095 assessed as reduction in bacterial cell growth by measuring resazurin reduction incubated for 6 days by fluorescence microplate based assay; assay type: functional; settings: LMG 2095, 144 h, time 6 day
[6] = system: Mycolicibacterium smegmatis; test: Antibiotic activity against Mycobacterium smegmatis mc2155 assessed as reduction in bacterial cell growth by measuring resazurin reduction incubated for 6 days by fluorescence microplate based assay; assay type: functional; settings: mc2155, 144 h, time 6 day
[7] = system: Mycobacterium avium; test: Antibiotic activity against Mycobacterium avium TMC 724, ATCC-25291 assessed as reduction in bacterial cell growth by measuring resazurin reduction incubated for 6 days by fluorescence microplate based assay; assay type: functional; settings: TMC 724, ATCC-25291, 144 h, time 6 day
[8] = system: Pseudomonas aeruginosa; test: Antibiotic activity against Pseudomonas aeruginosa POA1 assessed as reduction in bacterial cell growth by measuring resazurin reduction incubated for 6 days by fluorescence microplate based assay; assay type: functional; settings: POA1, 144 h, time 6 day
[9] = system: Bacillus subtilis; test: Antibiotic activity against Bacillus subtilis ATCC6633 assessed as reduction in bacterial cell growth by measuring resazurin reduction incubated for 6 days by fluorescence microplate based assay; assay type: functional; settings: ATCC6633, 144 h, time 6 day
[10] = system: Escherichia coli; test: Antibiotic activity against Escherichia coli deltatolC BW25113 deltatolC assessed as reduction in bacterial cell growth by measuring resazurin reduction incubated for 6 days by fluorescence microplate based assay; assay type: functional; settings: 144 h, time 6 day
Summary of the method: (§1)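 E. coli BW25113, E. coli ΔtolC and S. aureus SH1000 were cultured and tested in cation-adjusted Mueller Hinton II broth. Viability was read by adding resazurin and measuring resorufin fluorescence at Ex 530 nm / Em 590 nm.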

[11] = molecular target: T1, Type II NADH:quinone oxidoreductase NdhA (Mycobacterium tuberculosis, UniProt P95200); test: Inhibition of Mycobacterium smegmatis MC2 155 recombinant ndhA assessed as rate of NADH oxidation in the presence of an electron acceptor menadione; parameters: species or system Mycolicibacterium smegmatis
T1 sequence (P95200 whole entry): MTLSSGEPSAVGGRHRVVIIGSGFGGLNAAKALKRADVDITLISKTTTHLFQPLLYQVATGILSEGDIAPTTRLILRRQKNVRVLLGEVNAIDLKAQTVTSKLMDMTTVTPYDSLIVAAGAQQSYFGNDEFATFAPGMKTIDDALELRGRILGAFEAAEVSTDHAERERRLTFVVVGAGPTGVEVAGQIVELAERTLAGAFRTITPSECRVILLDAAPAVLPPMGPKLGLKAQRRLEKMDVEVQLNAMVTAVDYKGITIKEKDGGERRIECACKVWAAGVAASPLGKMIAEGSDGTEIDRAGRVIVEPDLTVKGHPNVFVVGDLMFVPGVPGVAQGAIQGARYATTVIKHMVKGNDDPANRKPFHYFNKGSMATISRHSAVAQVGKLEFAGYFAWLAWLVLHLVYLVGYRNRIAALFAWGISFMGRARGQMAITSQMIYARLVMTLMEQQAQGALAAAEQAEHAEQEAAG

[12] = Octanol/PBS partition coefficient, logD of compound at pH 7.4 measured after 2 hrs by shake flask method; assay type: physicochemical; settings: octanol/water, pH 7.4, 2 h
Summary of the method: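 A 10 mM DMSO stock was diluted 50-fold into 1:1 octanol:PBS pH 7.4 and shaken gently for 2 h at room temperature. Each phase was diluted 50-fold in MeOH and quantified by LC-MS/MS. LogD = log of the octanol/PBS concentration ratio from mass signals. Run in triplicate.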

[13] = system: Staphylococcus aureus; test: Antibiotic activity against Staphylococcus aureus SH1000 assessed as reduction in bacterial cell growth by measuring resazurin reduction incubated for 6 days by fluorescence microplate based assay; assay type: functional; settings: SH1000, 144 h, time 6 day; summary of the method: as §1
[14] = Aqueous solubility of compound in pH 7.4 […]; assay type: physicochemical; settings: buffer
Summary of the method: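 A 10 mM DMSO stock was diluted 50-fold into PBS pH 7.4 or methanol and shaken gently for 24 h at room temperature. Samples were centrifuged, filtered (0.45 µm), diluted 50-fold in MeOH and analysed by LC-MS/MS. Solubility = (AUC PBS/AUC MeOH)×200. Run in triplicate.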

[15] = system: Mycobacterium tuberculosis; test: Antimycobacterial activity against Mycobacterium tuberculosis H37Rv infected in human A-THP1 macrophages assessed as viability of infected macrophages incubated for 96 hrs by fluorescence microplate assay; assay type: functional, organism-based
Summary of the method: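 THP-1 cells differentiated with 50 ng/mL PMA for 72 h, infected with log-phase H37Rv (MOI 10, 2 h), and extracellular bacteria killed with 50 µg/mL amikacin for 1 h. Cells detached and seeded at 5×10⁵/mL in RPMI-10% FBS with PMA onto pre-dispensed compound, 96 h at 37°C, 5% CO₂. Macrophage viability by 0.05% resazurin fluorescence.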

[16] = system: Mycobacteroides abscessus; test: Antibiotic activity against Mycobacterium abscessus CIP104536, Rough variant assessed as reduction in bacterial cell growth by measuring resazurin reduction incubated for 6 days by fluorescence microplate based assay; assay type: functional; settings: 144 h, time 6 day
[17] = system: Acinetobacter baumannii; test: Antibiotic activity against Acinetobacter baumannii LMG-17978 assessed as reduction in bacterial cell growth by measuring resazurin reduction incubated for 6 days by fluorescence microplate based assay; assay type: functional; settings: LMG-17978, 144 h, time 6 day
[18] = molecular target: Type II NADH:quinone oxidoreductase Ndh (Mycobacterium tuberculosis, UniProt P95160); test: Inhibition of Mycobacterium tuberculosis recombinant type II NADH dehydrogenase ndh expressed in Escherichia coli assessed as rate of NADH oxidation in the presence of an electron acceptor menadione
Summary of the method: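 Purified N-terminal MBP-tagged Mtb Ndh (Rv1854c) expressed in E. coli, 70 nM, with 500 µM NADH in 50 mM HEPES pH 7.1 (K₂HPO₄). Compound pre-incubated 15 min at 25°C, reaction started with 100 µM menadione. NADH oxidation followed at 340 nm every 60 s. Rate taken from linear slope; IC50 is the mean ± SD of at least 3 independent experiments.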

Chain of Type II NADH:quinone oxidoreductase Ndh (P95160 whole entry): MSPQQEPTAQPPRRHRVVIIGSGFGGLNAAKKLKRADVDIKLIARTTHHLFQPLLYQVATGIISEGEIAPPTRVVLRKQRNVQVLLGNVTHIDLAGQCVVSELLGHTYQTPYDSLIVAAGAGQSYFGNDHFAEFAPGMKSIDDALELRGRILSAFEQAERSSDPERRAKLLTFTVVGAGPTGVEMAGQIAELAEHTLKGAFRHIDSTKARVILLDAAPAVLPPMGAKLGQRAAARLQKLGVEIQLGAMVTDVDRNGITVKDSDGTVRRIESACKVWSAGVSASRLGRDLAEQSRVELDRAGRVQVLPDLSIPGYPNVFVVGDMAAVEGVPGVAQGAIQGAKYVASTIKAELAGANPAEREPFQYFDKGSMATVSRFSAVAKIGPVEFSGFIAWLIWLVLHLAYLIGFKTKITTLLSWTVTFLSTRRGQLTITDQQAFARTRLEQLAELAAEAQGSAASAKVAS

Row | Compound | MIC98 [1] [µM] | MIC [2] [µM] | MIC [3] [µM] | MIC [4] [µM] | MIC [5] [µM] | MIC [6] [µM] | MIC [7] [µM] | MIC [8] [µM] | MIC [9] [µM] | MIC [10] [µM] | IC50 [11] [nM] | logD [12] | MIC [13] [µM] | solubility [14] [µM] | IC50 [15] [nM] | MIC [16] [µM] | MIC [17] [µM] | IC50 [18] [nM]
1 | O=C1CC[C@@H]2CN(Cc3ccccc3)CC[C@@]23OC[C@H](C2CC2)N13 | 37.5 (≈ 12.2 µg/mL) | – | – | – | – | – | – | – | – | – | – | – | – | – | – | – | – | –
2 | CC(C)[C@H]1CO[C@]23CCN(Cc4ccccc4)C[C@H]2CCC(=O)N13 | – | 6.3 (≈ 2.07 µg/mL) | 3.2 (≈ 1.05 µg/mL) | ≥ 100 | > 100 | 29.2 (≈ 9.59 µg/mL) | 13.1 (≈ 4.3 µg/mL) | > 100 | > 100 | > 100 | 980 | 2.7 | > 100 | 178 (≈ 58.5 µg/mL) | 8200 | ≥ 100 | > 100 | –
3 | COc1ccc(CN2CC[C@]34OC[C@H](C(C)C)N3C(=O)CC[C@@H]4C2)cc1 | 4.7 (≈ 1.68 µg/mL) | – | – | – | – | – | – | – | – | – | 2340 | – | – | – | – | – | – | 200
